Reference: ChEMBL document CHEMBL4765405, “Design, synthesis and biological activities of novel pleuromutilin derivatives with a substituted triazole moiety as potent antibacterial agents” (Eur J Med Chem, 2020)
≈ marks a conversion by molar mass, not a printed value.

Legend:
Assay type in all cases: functional
Staphylococcus aureus [1] = experiment: Bactericidal activity against methicillin-resistant Staphylococcus aureus ATCC 43300 preincubated 16 to 20 hrs followed by subculturing and measured after over night
Method in brief: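 MBC determined by the CLSI broth microdilution method against MRSA ATCC 43300, with ATCC 43300 also serving as the QC strain. Pleuromutilin and tiamulin were reference drugs.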

Staphylococcus aureus [2] = experiment: Antibacterial activity against Staphylococcus aureus 144 after 24 hrs by CLSI based broth micro dilution method
Method in brief: (§1)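 Broth microdilution run per CLSI. MRSA ATCC 43300 served as the QC strain, with the CLSI QC range as reference. S. aureus AD3 and 144 are clinical isolates from Guangdong Province. Pleuromutilin and tiamulin were run as reference drugs.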

Staphylococcus aureus [3] = experiment: Antibacterial activity against Staphylococcus aureus ATCC 29213 after 24 hrs by CLSI based broth micro dilution method; method in brief: as §1
Staphylococcus aureus [4] = experiment: Bactericidal activity against Staphylococcus aureus 144 preincubated 16 to 20 hrs followed by subculturing and measured after over night
Method in brief: (§2)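 MBC by CLSI broth microdilution on the same strain panel: S. aureus ATCC 43300, ATCC 29213, clinical isolates AD3 and 144, E. coli ATCC 25922; ATCC 43300 served as QC strain.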

[5] = Ratio of MBC for bactericidal activity against methicillin-resistant Staphylococcus aureus ATCC 43300 to MIC for antibacterial activity against methicillin-resistant Staphylococcus aureus ATCC 4330
Staphylococcus aureus [6] = experiment: Bactericidal activity against Staphylococcus aureus ATCC 29213 preincubated 16 to 20 hrs followed by subculturing and measured after over night; method in brief: as §2
Escherichia coli [7] = experiment: Antibacterial activity against Escherichia coli ATCC 25922 after 24 hrs by CLSI based broth micro dilution method
Method in brief: (§3)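 CLSI broth microdilution MIC against S. aureus ATCC 43300 (MRSA), ATCC 29213, clinical isolates AD3 and 144 (Guangdong Province), and E. coli ATCC 25922; ATCC 43300 served as QC strain, with the CLSI quality control range as reference.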

Staphylococcus aureus [8] = experiment: Antibacterial activity against Staphylococcus aureus AD3 after 24 hrs by CLSI based broth micro dilution method; method in brief: as §3
Staphylococcus aureus [9] = experiment: Bactericidal activity against Staphylococcus aureus AD3 preincubated 16 to 20 hrs followed by subculturing and measured after over night; method in brief: as §2
Escherichia coli [10] = experiment: Bactericidal activity against Escherichia coli ATCC 25922 preincubated 16 to 20 hrs followed by subculturing and measured after over night; method in brief: as §2
Staphylococcus aureus [11] = experiment: Antibacterial activity against methicillin-resistant Staphylococcus aureus ATCC 43300 after 24 hrs by CLSI based broth micro dilution method; method in brief: as §1

Structure (SMILES)	MBC (Staphylococcus aureus [1])	MIC (Staphylococcus aureus [2])	MIC (Staphylococcus aureus [3])	MBC (Staphylococcus aureus [4])	Ratio [5]	MBC (Staphylococcus aureus [6])	MIC (Escherichia coli [7])	MIC (Staphylococcus aureus [8])	MBC (Staphylococcus aureus [9])	MBC (Escherichia coli [10])	MIC (Staphylococcus aureus [11])
C=C[C@]1(C)C[C@@H](OC(=O)CSc2ccccc2NC(=O)Cn2cc(CN3CCN(c4ccc(Cl)cc4)CC3)nn2)[C@]2(C)[C@H](C)CC[C@]3(CCC(=O)[C@H]32)[C@@H](C)[C@@H]1O	1 mg/L (≈ 1.24 µM)	2 mg/L (≈ 2.49 µM)	1 mg/L (≈ 1.24 µM)	2 mg/L (≈ 2.49 µM)	1	4 mg/L (≈ 4.98 µM)	> 32 mg/L	2 mg/L (≈ 2.49 µM)	4 mg/L (≈ 4.98 µM)	> 32 mg/L	0.5 mg/L (≈ 0.622 µM)
C=C[C@]1(C)C[C@@H](OC(=O)CSc2ccccc2NC(=O)Cn2cc(CN3CCN(c4ccccc4[N+](=O)[O-])CC3)nn2)[C@]2(C)[C@H](C)CC[C@]3(CCC(=O)[C@H]32)[C@@H](C)[C@@H]1O	1 mg/L (≈ 1.23 µM)	0.5 mg/L (≈ 0.614 µM)	0.25 mg/L (≈ 0.307 µM)	2 mg/L (≈ 2.46 µM)	1	0.25 mg/L (≈ 0.307 µM)	> 32 mg/L	0.5 mg/L (≈ 0.614 µM)	1 mg/L (≈ 1.23 µM)	> 32 mg/L	0.5 mg/L (≈ 0.614 µM)
C=C[C@]1(C)C[C@@H](OC(=O)CSc2ccccc2NC(=O)Cn2cc(CN3CCCCC3)nn2)[C@]2(C)[C@H](C)CC[C@]3(CCC(=O)[C@H]32)[C@@H](C)[C@@H]1O	2 mg/L (≈ 2.89 µM)	1 mg/L (≈ 1.45 µM)	0.5 mg/L (≈ 0.723 µM)	1 mg/L (≈ 1.45 µM)	1	0.5 mg/L (≈ 0.723 µM)	> 32 mg/L	0.5 mg/L (≈ 0.723 µM)	0.5 mg/L (≈ 0.723 µM)	> 32 mg/L	0.5 mg/L (≈ 0.723 µM)
C=C[C@]1(C)C[C@@H](OC(=O)CSc2ccccc2NC(=O)Cn2cc(CN3CCN(c4cccc(Cl)c4)CC3)nn2)[C@]2(C)[C@H](C)CC[C@]3(CCC(=O)[C@H]32)[C@@H](C)[C@@H]1O	4 mg/L (≈ 4.98 µM)	2 mg/L (≈ 2.49 µM)	1 mg/L (≈ 1.24 µM)	4 mg/L (≈ 4.98 µM)	1	1 mg/L (≈ 1.24 µM)	> 32 mg/L	2 mg/L (≈ 2.49 µM)	2 mg/L (≈ 2.49 µM)	> 32 mg/L	2 mg/L (≈ 2.49 µM)
C=C[C@]1(C)C[C@@H](OC(=O)CSc2ccccc2NC(=O)Cn2cc(CN3CCN(c4ccc(OC)cc4)CC3)nn2)[C@]2(C)[C@H](C)CC[C@]3(CCC(=O)[C@H]32)[C@@H](C)[C@@H]1O	1 mg/L (≈ 1.25 µM)	1 mg/L (≈ 1.25 µM)	0.5 mg/L (≈ 0.626 µM)	2 mg/L (≈ 2.5 µM)	1	0.5 mg/L (≈ 0.626 µM)	> 32 mg/L	1 mg/L (≈ 1.25 µM)	1 mg/L (≈ 1.25 µM)	> 32 mg/L	1 mg/L (≈ 1.25 µM)
C=C[C@]1(C)C[C@@H](OC(=O)CSc2ccccc2NC(=O)Cn2cc(CN3CCCC(CO)C3)nn2)[C@]2(C)[C@H](C)CC[C@]3(CCC(=O)[C@H]32)[C@@H](C)[C@@H]1O (some centres undefined)	0.5 mg/L (≈ 0.693 µM)	0.5 mg/L (≈ 0.693 µM)	0.5 mg/L (≈ 0.693 µM)	0.5 mg/L (≈ 0.693 µM)	1	0.5 mg/L (≈ 0.693 µM)	> 32 mg/L	0.5 mg/L (≈ 0.693 µM)	1 mg/L (≈ 1.39 µM)	> 32 mg/L	0.5 mg/L (≈ 0.693 µM)
C=C[C@]1(C)C[C@@H](OC(=O)CSc2ccccc2NC(=O)Cn2cc(CN3CCN(c4ccc(F)cc4)CC3)nn2)[C@]2(C)[C@H](C)CC[C@]3(CCC(=O)[C@H]32)[C@@H](C)[C@@H]1O	1 mg/L (≈ 1.27 µM)	1 mg/L (≈ 1.27 µM)	0.5 mg/L (≈ 0.635 µM)	2 mg/L (≈ 2.54 µM)	1	0.5 mg/L (≈ 0.635 µM)	> 32 mg/L	0.5 mg/L (≈ 0.635 µM)	1 mg/L (≈ 1.27 µM)	> 32 mg/L	1 mg/L (≈ 1.27 µM)
C=C[C@]1(C)C[C@@H](OC(=O)CSc2ccccc2NC(=O)Cn2cc(CN3CCC(CCO)CC3)nn2)[C@]2(C)[C@H](C)CC[C@]3(CCC(=O)[C@H]32)[C@@H](C)[C@@H]1O	1 mg/L (≈ 1.36 µM)	0.5 mg/L (≈ 0.679 µM)	0.5 mg/L (≈ 0.679 µM)	0.5 mg/L (≈ 0.679 µM)	1	0.5 mg/L (≈ 0.679 µM)	> 32 mg/L	1 mg/L (≈ 1.36 µM)	1 mg/L (≈ 1.36 µM)	> 32 mg/L	0.5 mg/L (≈ 0.679 µM)
C=C[C@]1(C)C[C@@H](OC(=O)CSc2ccccc2NC(=O)Cn2cc(CN3CCN(c4ccc(C)cc4)CC3)nn2)[C@]2(C)[C@H](C)CC[C@]3(CCC(=O)[C@H]32)[C@@H](C)[C@@H]1O	4 mg/L (≈ 5.11 µM)	1 mg/L (≈ 1.28 µM)	0.5 mg/L (≈ 0.639 µM)	2 mg/L (≈ 2.55 µM)	1	0.5 mg/L (≈ 0.639 µM)	> 32 mg/L	1 mg/L (≈ 1.28 µM)	2 mg/L (≈ 2.55 µM)	> 32 mg/L	1 mg/L (≈ 1.28 µM)
